The test system of assay [1] is Radical scavenging activity. Description: Antioxidant activity assessed as DPPH radical scavenging activity by spectrophotometry. The format is functional. In a few lines:
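DPPH• in methanol, prepared daily and kept from light; 0.5 mL test solution in methanol (4-25 µM) added to 0.5 mL of 100 µM DPPH•. Absorbance read at 518 nm at intervals until equilibrium, with a methanol blank; triplicates, five analyte concentrations. %DPPH• remaining = Af/A0×100; concentration plotted against % remaining to get the 50% scavenging value.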

Assay [2] concerns Radical scavenging activity. Kind of assay: Antioxidant activity assessed as DPPH radical scavenging activity up to 100 uM by spectrophotometry. The format is functional. A general note: DPPH is a stable violet radical that fades when it is reduced.

Our source for the EC50 and Activity values is ChEMBL document CHEMBL3232778, “One-pot synthesis and radical scavenging activity of novel polyhydroxylated 3-arylcoumarins” (Eur J Med Chem, 2014).

The source made the active and inactive calls. The rule behind the calls is not given here.

As usually defined, the EC50 is the concentration needed to bring the measured effect to its halfway point. With `O=C(O)c1cc(O)c(O)cc1-c1cc2cc(O)c(O)cc2oc1=O`, the EC50 in assay [1] amounted to 5.3 µM.

Take `O=C(O)c1ccccc1-c1cc2cc(O)ccc2oc1=O`: in assay [2], the result was inactive.

In the case of `O=C(O)c1cc(O)c(O)c(O)c1` [GALLIC ACID], the EC50 in assay [1] was 5.34 µM.

`O=C(O)c1cc(O)c(O)cc1-c1cc2ccc(O)cc2oc1=O`: the concentration for a half-maximal effect (EC50) in assay [1] came out at 6.02 µM.

As to `O=C(O)c1cc(O)c(O)cc1-c1cc2cccc(O)c2oc1=O`, in assay [1], the concentration for a half-maximal effect (EC50) turned out to be 4.09 µM.

Consider `O=C(O)c1cc(O)c(O)cc1-c1cc2c(O)cccc2oc1=O`, for which the EC50 in assay [1] was determined as 6.86 µM.

On to `O=C(O)c1ccccc1-c1cc2cc(Br)ccc2oc1=O`, for which the outcome in assay [2] was inactive.

Take `O=C(O)c1ccccc1-c1cc2ccc(O)c(O)c2oc1=O`: the EC50 in assay [1] turned out to be 3.59 µM.

Turning to `O=C(O)c1cc(O)c(O)cc1-c1cc2cc(Br)ccc2oc1=O`, in assay [1], the EC50 was found to be 4.02 µM.

As for `O=C(O)c1ccccc1-c1cc2cccc(O)c2oc1=O`, in assay [2], the result was inactive.

Consider `O=C(O)c1ccccc1-c1cc2ccc(O)cc2oc1=O`, for which the result in assay [2] was inactive.

As for `O=C(O)c1cc(O)c(O)cc1-c1cc2ccc(O)c(O)c2oc1=O`, the 50% effective concentration (EC50) in assay [1] was determined as 3.39 µM.

With `O=C(O)c1ccc(O)c(O)c1` [PROTOCATECHUIC ACID], the EC50 in assay [1] is 8.83 µM.

As to `O=C(O)c1cc(O)c(O)cc1-c1cc2ccccc2oc1=O`, the half-maximal effective concentration (EC50) in assay [1] came out at 5.14 µM.

Regarding `Cc1c(C)c2c(c(C)c1O)CCC(C)(C(=O)O)O2` (stereo not given) [TROLOX], the half-maximal effective concentration (EC50) in assay [1] was 9.34 µM.

For the molecule `O=C(O)c1ccccc1-c1cc2cc(O)c(O)cc2oc1=O`, the 50% effective concentration (EC50) in assay [1] is 5.32 µM.

Consider `O=C(O)c1ccccc1-c1cc2c(O)cccc2oc1=O`, for which, in assay [2], the result was inactive.

On to `O=C(O)c1cc(O)c(O)cc1-c1cc2cc(O)ccc2oc1=O`, for which the EC50 in assay [1] was determined as 3.17 µM.

Regarding `O=C(O)/C=C/c1ccc(O)c(O)c1` [CAFFEIC ACID], the EC50 in assay [1] is 9.48 µM.

For the molecule `O=C(O)c1ccccc1-c1cc2ccccc2oc1=O`, in assay [2], the outcome was inactive.
